Measured values as given in ChEMBL document CHEMBL4602702, “Red-Emitting Dibenzodiazepinone Derivatives as Fluorescent Dualsteric Probes for the Muscarinic Acetylcholine M2 Receptor” (J Med Chem, 2020).

Experiments:
[1] = target: T1, Muscarinic acetylcholine receptor M2 (Homo sapiens, UniProt P08172); experiment: Binding affinity to human muscarinic M2 receptor expressed in […] cells incubated in dark at 22 degree C for 2 hrs by FACSCalibur flow cytometric saturation binding study; format: cell-based
T1 sequence (P08172 whole entry): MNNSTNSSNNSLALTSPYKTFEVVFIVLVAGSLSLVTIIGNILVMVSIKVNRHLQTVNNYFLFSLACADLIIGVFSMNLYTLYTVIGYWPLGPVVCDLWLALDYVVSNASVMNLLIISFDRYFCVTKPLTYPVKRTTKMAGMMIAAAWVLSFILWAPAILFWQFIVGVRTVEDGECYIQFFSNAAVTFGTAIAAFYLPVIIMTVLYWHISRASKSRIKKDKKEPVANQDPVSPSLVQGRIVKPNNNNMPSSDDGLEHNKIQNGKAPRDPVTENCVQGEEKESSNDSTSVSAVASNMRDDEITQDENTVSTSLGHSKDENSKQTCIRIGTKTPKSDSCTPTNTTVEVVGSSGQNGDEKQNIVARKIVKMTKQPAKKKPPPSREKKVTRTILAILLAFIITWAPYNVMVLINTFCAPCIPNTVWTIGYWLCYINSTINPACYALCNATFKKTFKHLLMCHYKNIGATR

[2] = target: T2, Muscarinic acetylcholine receptor M4 (Homo sapiens, UniProt P08173); experiment: Binding affinity to human muscarinic M4 receptor expressed in […] cells incubated in dark at 22 degree C for 2 hrs by FACSCalibur flow cytometric saturation binding study; format: cell-based
T2 sequence (P08173 whole entry): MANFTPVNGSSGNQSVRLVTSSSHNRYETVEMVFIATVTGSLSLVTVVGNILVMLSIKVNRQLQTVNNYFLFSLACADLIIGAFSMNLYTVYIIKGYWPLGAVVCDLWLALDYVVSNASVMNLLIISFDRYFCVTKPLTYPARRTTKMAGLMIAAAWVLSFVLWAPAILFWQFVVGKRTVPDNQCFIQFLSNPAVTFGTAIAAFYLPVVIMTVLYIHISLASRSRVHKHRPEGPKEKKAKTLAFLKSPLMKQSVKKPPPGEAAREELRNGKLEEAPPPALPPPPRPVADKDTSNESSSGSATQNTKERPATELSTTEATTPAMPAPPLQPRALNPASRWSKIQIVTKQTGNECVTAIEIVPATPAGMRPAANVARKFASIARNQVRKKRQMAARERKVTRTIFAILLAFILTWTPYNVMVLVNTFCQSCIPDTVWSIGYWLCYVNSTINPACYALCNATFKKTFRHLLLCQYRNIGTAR

[3] = target: T2, Muscarinic acetylcholine receptor M4; experiment: (§1) Antagonist activity at human muscarinic M4 receptor expressed in HEK293 cells co-expressing HA-Galphaq/i5 assessed as inhibition of carbachol-induced IP1 accumulation at 22 degree C pre-incubated for 180 mins followed by carbachol addition and further incubated at 37 degree C for 90 mins by HTRF assay; format: functional, cell-based
[4] = target: T1, Muscarinic acetylcholine receptor M2; experiment: as §1, with “M2” for “M4”; format: functional, cell-based
How it was run: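 HEK-hM2-Gαqi5-HA cells (transient transfection) preincubated with antagonist at 22 °C for 180 min, then carbachol 0.3 μM (≈EC80) added and incubation continued at 37 °C for 90 min. Readout is inhibition of IP1 accumulation as pIC50, mean ± SEM of n independent experiments, each in duplicate.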

[5] = target: T3, Muscarinic acetylcholine receptor M1 (Homo sapiens, UniProt P11229); experiment: Displacement of [3H]-NMS from human muscarinic M1 receptor stably expressed in CHO-K9 cells by radioligand competitive binding assay; format: cell-based
T3 sequence (P11229 whole entry): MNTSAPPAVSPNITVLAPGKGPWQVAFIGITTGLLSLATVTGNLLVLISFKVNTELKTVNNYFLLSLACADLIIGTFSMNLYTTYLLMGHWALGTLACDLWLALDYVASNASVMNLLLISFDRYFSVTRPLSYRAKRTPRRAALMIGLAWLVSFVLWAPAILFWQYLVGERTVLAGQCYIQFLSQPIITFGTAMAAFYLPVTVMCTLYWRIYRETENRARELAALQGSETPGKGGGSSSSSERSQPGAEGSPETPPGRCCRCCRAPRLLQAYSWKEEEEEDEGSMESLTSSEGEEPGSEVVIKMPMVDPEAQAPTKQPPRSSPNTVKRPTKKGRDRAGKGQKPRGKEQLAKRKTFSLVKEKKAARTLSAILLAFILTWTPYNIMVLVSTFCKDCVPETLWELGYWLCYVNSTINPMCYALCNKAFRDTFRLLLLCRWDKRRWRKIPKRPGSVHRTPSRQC
How it was run: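 Equilibrium competition binding at live CHO-hMxR cells with [3H]NMS at M1 0.2, M2 0.2, M3 0.2, M4 0.1, M5 0.3 nM. […] Four-parameter logistic fit converted to pKi; at least three experiments in triplicate (some two).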

[6] = Chemical stability of compound in PBS buffer assessed as retention time at pH 7.4 and 22 degree C measured up to 48 hrs by RP-HPLC analysis; format: physicochemical; conditions: pH 7.4, 48 h
How it was run: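 Fluorescent ligand stability checked in PBS pH 7.4 over 48 h by RP-HPLC on a C18 column with an aqueous TFA/acetonitrile gradient, oven at 25 °C, detection at 220 nm.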

[7] = target: T4, Muscarinic acetylcholine receptor M2 (Homo sapiens) (UniProt P08172); experiment: Binding affinity to human muscarinic M2 receptor expressed in […] cells assessed as unspecific binding at Kd incubated in dark at 22 degree C for 2 hrs in presence of atropine by FACSCalibur flow cytometric saturation binding study relative to control; format: cell-based
T4 sequence (whole entry): T1 sequence (P08172 whole entry)

[8] = target: T3, Muscarinic acetylcholine receptor M1; experiment: Binding affinity to human muscarinic M1 receptor expressed in CHO-K9 cells incubated in dark at 22 degree C for 2 hrs by FACSCalibur flow cytometric saturation binding study; format: cell-based
[9] = target: T1, Muscarinic acetylcholine receptor M2; experiment: Binding affinity to human muscarinic M2 receptor expressed in […] cells at 22 +/- 1 degree C preincubated for 180 mins followed by atropine addition by flow cytometric kinetic binding study
[10] = target: T4, Muscarinic acetylcholine receptor M2 (Homo sapiens); experiment: Binding affinity to human muscarinic M2 receptor expressed in CHO-K9 cells assessed as dissociation rate constant at 22 +/- 1 degree C preincubated for 120 mins followed by atropine addition by flow cytometric saturation binding study; format: cell-based
How it was run: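 Dissociation followed by flow cytometry at 22 °C over 9 h. koff from three-parameter incomplete monophasic decline fit; three or four experiments in duplicate.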

[11] = target: T3, Muscarinic acetylcholine receptor M1; experiment: Binding affinity to human muscarinic M1 receptor expressed in CHO-K9 cells incubated in dark measured after 60 mins by Hoechst H33342 dye based confocal plate reader assay; format: cell-based
How it was run: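 Live CHO-hMxR cells (M1 or M2) incubated with fluorescent ligand at 22 °C in the dark for 1 h, washed, then imaged at once by high-content confocal plate reader.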

[12] = target: T1, Muscarinic acetylcholine receptor M2; experiment: Binding affinity to human muscarinic M2 receptor expressed in […] cells at 22 +/- 1 degree C preincubated for 120 mins followed by atropine addition by flow cytometric saturation binding study; format: cell-based
[13] = target: T1, Muscarinic acetylcholine receptor M2; experiment: Binding affinity to human muscarinic M2 receptor expressed in […] cells at 22 +/- 1 degree C preincubated for 110 mins followed by atropine addition by flow cytometric saturation binding study; format: cell-based

SMILES: CC1(C)C(/C=C/C=C/C=C2/N(CCCCCC(=O)NCCN3CCN(CCCCC4CCN(CC(=O)N5c6ccccc6NC(=O)c6ccccc65)CC4)CC3)c3ccc(S(=O)(=O)O)cc3C2(C)C)=[N+](CCCCS(=O)(=O)[O-])c2ccccc21.O=C(O)C(F)(F)F.O=C(O)C(F)(F)F
- Kd ([1]; read-out: Kd): 0.8 nM
- Kd ([1]; read-out: pKd (converted)): 0.891 nM
- Kd [2]: 9.55 nM
- IC50 [3]: 102 nM
- IC50 [4]: 38.9 nM
- Ki [5]: 2.88 nM
- Retention_time [6]: 18.2 min
- Activity [7]: 10%
- Kd [8]: 6.46 nM
- Kd [9]: 0.48 nM

SMILES: CC1(C)C(/C=C/C=C/C=C2/N(CCCCCC(=O)NCCNC(=O)CCc3cn(CCCCC4CCN(CC(=O)N5c6ccccc6NC(=O)c6ccccc65)CC4)cn3)c3ccc(S(=O)(=O)O)cc3C2(C)C)=[N+](CCCCS(=O)(=O)[O-])c2ccccc21.O=C(O)C(F)(F)F
- Kd ([1]; read-out: Kd): 4.1 nM
- Kd ([1]; read-out: pKd (converted)): 4.47 nM
- K [10]: 0.0069 min⁻¹
- IC50 [3]: 138 nM
- IC50 [4]: 57.5 nM
- Ki [5]: 5.25 nM
- Kd [11]: 26.3 nM
- Retention_time [6]: 10.3 min
- Activity [7]: 10%
- Kd [12]: 1.9 nM

SMILES: CC1(C)C(/C=C/C=C/C=C2/N(CCCCCC(=O)NCc3cc(C(=O)NCCNC(=O)CCc4cn(CCCCC5CCN(CC(=O)N6c7ccccc7NC(=O)c7ccccc76)CC5)cn4)cc(C(=O)NCCNC(=O)CCc4cn(CCCCC5CCN(CC(=O)N6c7ccccc7NC(=O)c7ccccc76)CC5)cn4)c3)c3ccc(S(=O)(=O)O)cc3C2(C)C)=[N+](CCCCS(=O)(=O)[O-])c2ccccc21.O=C(O)C(F)(F)F.O=C(O)C(F)(F)F.O=C(O)C(F)(F)F
- Kd ([1]; read-out: Kd): 3.2 nM
- Kd ([1]; read-out: pKd (converted)): 3.09 nM
- IC50 [3]: 37.2 nM
- IC50 [4]: 17.4 nM
- Kd [13]: 1.4 nM
- Ki [5]: 2.29 nM
- Kd [11]: 10 nM
- Retention_time [6]: 10.4 min
- Activity [7]: < 5%
